Data set [1] addresses T1, Peroxisome proliferator-activated receptor gamma (Homo sapiens) (UniProt P37231).
T1 sequence (whole entry): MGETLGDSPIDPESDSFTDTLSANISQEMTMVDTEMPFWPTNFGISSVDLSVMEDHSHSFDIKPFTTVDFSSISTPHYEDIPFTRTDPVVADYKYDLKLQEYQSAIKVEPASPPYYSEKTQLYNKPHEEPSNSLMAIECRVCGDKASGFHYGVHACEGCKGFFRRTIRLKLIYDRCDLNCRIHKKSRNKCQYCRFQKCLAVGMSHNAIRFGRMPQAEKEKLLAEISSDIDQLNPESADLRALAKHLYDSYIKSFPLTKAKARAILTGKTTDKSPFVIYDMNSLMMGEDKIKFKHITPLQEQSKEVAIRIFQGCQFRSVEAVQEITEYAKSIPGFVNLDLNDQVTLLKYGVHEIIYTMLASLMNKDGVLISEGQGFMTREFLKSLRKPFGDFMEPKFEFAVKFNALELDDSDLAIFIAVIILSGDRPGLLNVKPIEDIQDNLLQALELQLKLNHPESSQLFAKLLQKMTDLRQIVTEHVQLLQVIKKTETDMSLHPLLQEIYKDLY
Briefly: Inhibition of Peroxisome proliferator activated receptor gamma. In short, it runs like this:
(§1)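 Competitive radioligand binding to PPARγ with [3H]BRL 49653 as the radioligand. […] It is converted to an apparent Ki by Ki = IC50/(1 + [L]/Kd), and results are given as pKi.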

The target of data set [2] is T1, Peroxisome proliferator-activated receptor gamma (Homo sapiens). Briefly: Compound was tested in vitro for inhibiting the 50% binding of Peroxisome proliferator activated receptor gamma; IA = Inactive. In short, it runs like this: as §1
Data set [3] concerns the target T2, Peroxisome proliferator-activated receptor alpha (Homo sapiens, UniProt Q07869).
T2 sequence (Q07869 whole entry): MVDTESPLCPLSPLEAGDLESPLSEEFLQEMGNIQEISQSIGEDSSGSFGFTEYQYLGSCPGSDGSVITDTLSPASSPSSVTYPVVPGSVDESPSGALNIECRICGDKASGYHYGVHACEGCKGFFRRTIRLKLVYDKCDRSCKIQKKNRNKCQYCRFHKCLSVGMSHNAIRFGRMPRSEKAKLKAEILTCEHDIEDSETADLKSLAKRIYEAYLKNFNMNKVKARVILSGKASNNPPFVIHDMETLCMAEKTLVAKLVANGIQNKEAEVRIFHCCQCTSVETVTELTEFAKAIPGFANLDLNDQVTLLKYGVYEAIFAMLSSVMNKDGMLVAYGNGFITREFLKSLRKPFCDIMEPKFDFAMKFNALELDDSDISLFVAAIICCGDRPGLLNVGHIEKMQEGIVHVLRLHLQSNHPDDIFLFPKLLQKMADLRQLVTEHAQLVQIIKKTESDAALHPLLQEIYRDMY
The experiment in a line: In vitro transactivation of Peroxisome proliferator activated receptor alpha. It is filed as functional.

For data set [4], the target named is T2, Peroxisome proliferator-activated receptor alpha. Briefly: Tested in vitro for inhibiting the 50% binding of Peroxisome proliferator activated receptor alpha.
Data set [5] is described as follows: The solubility determined by equilibrating an excess of solid material in 500 microL of pH 7.4 phosphate buffer. It is filed as ADME. To be noted: read-out: S. In short, it runs like this:
(§2)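 Samples are filtered (0.22 µm) and diluted in water/acetonitrile 60:40. The dissolved concentration is measured by reversed-phase HPLC on a phenyl column with 0.05% TFA water/acetonitrile (60:40), 1 mL/min, and UV detection at each compound's maximum. Results are in mg/mL.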

A short description of data set [6]: The solubility determined by equilibrating an excess of solid material in 500 microL of simulated gastric fluid. Type of data set: ADME. To be noted: read-out: S. In short, it runs like this:
as §2

For data set [7], the target named is T3, Peroxisome proliferator-activated receptor alpha (Homo sapiens) (UniProt Q07869).
T3 sequence (whole entry): T2 sequence (Q07869 whole entry)
Briefly: Compound was tested in vitro for inhibiting the 50% binding of Peroxisome proliferator activated receptor alpha; IA = 'inactive'.

In brackets after ≈: the same amount, converted by molar mass. Activity calls are given as the source filed them. The rule behind the calls is not given here.

Consider `COc1ccc(COc2ccc(C[C@H](Nc3ccccc3C(=O)c3ccccc3)C(=O)O)cc2)cc1OC`, for which, in data set [1], the “Log Ki” value is “inactive”. With `CN(C)C(=O)c1cccc(COc2ccc(C[C@H](Nc3ccccc3C(=O)c3ccccc3)C(=O)O)cc2)n1`, in data set [2], the “Log Ki” value is “inactive”. Take `Cc1cc(C)c(C)c(COc2ccc(C[C@H](Nc3ccccc3C(=O)c3ccccc3)C(=O)O)cc2)c1C`: in data set [1], the “Log Ki” value was “inactive”. With `Cc1sc(NCCCN(C)C)nc1CCOc1ccc(C[C@H](Nc2ccccc2C(=O)c2ccccc2)C(=O)O)cc1`, the EC50 – broadly, the concentration giving half of the maximal effect – in data set [3] is above 10 µM. The Ki – broadly, a dissociation constant, usually derived from enzyme kinetics or from competition with a known ligand – in data set [4] was above 3020 nM. For `COc1ccc(COc2ccc(C[C@H](Nc3ccccc3C(=O)c3ccccc3)C(=O)O)cc2)cc1`, the “Log Ki” value in data set [2] is “inactive”.

Take `Cc1ccc[n+]2c1=NC(c1ccccc1)C=2COc1ccc(C[C@H](Nc2ccccc2C(=O)c2ccccc2)C(=O)O)cc1` (stereo partly drawn): the “Log Ki” value in data set [1] is “inactive”. In turn, `Cc1[nH]c(-c2ccccc2)nc1CCOc1ccc(C[C@H](Nc2ccccc2C(=O)c2ccccc2)C(=O)O)cc1` gave an EC50 in data set [3] above 10 µM. In data set [4], this compound gave a Ki above 3020 nM. Take `COc1ccc(COc2ccc(C[C@H](Nc3ccccc3C(=O)c3ccccc3)C(=O)O)cc2)cc1Br`: the “Log Ki” value in data set [1] is “inactive”. Regarding `COc1cc(OC)c(OC)cc1COc1ccc(C[C@H](Nc2ccccc2C(=O)c2ccccc2)C(=O)O)cc1`, in data set [1], the “Log Ki” value is “inactive”. On to `Cn1cc(-c2ccccc2)nc1CCOc1ccc(C[C@H](Nc2ccccc2C(=O)c2ccccc2)C(=O)O)cc1`, for which the EC50 in data set [3] was above 10 µM. Further, the values for the solubility thermodynamic in data set [5] and in data set [6] were 4 µg/mL (≈ 7.33 µM) and below 1 µg/mL, respectively. In data set [4], the affinity, expressed as Ki, was 138 nM.

In the case of `Cc1ncsc1CCOc1ccc(C[C@H](Nc2ccccc2C(=O)c2ccccc2)C(=O)O)cc1`, the “Log Ki” value in data set [7] was “inactive”. As to `Cc1oc(N2CCCCC2)nc1CCOc1ccc(C[C@H](Nc2ccccc2C(=O)c2ccccc2)C(=O)O)cc1`, the EC50 in data set [3] was above 10 µM. The Ki in data set [4] is above 3020 nM. For `CN(CCOc1ccc(C[C@H](Nc2ccccc2C(=O)c2ccccc2)C(=O)O)cc1)Cc1cccs1`, in data set [1], the “Log Ki” value was “inactive”. In data set [3], `Cc1ccsc1-c1nc(CCOc2ccc(C[C@H](Nc3ccccc3C(=O)c3ccccc3)C(=O)O)cc2)c(C)o1` gave an EC50 of 2.75 µM. The compound further gave a Ki in data set [4] of 468 nM. For the compound `Cc1oc(-c2ccncc2)nc1CCOc1ccc(C[C@H](Nc2ccccc2C(=O)c2ccccc2)C(=O)O)cc1`, the EC50 in data set [3] was above 10 µM. In addition, the solubility thermodynamic was 846 µg/mL (≈ 1540 µM) in data set [5] and 5 µg/mL (≈ 9.13 µM) in data set [6]. In addition, in data set [4], the Ki was above 3020 nM. In the case of `CCOc1ccc(COc2ccc(C[C@H](Nc3ccccc3C(=O)c3ccccc3)C(=O)O)cc2)cc1`, in data set [2], the “Log Ki” value was “inactive”. On to `COCCNc1nc(CCOc2ccc(C[C@H](Nc3ccccc3C(=O)c3ccccc3)C(=O)O)cc2)c(C)s1`, for which, in data set [3], the EC50 is above 10 µM. The solubility thermodynamic in data set [5] and in data set [6] was 210 µg/mL (≈ 375 µM) throughout. In addition, affinity in data set [4] was put at a Ki of 1860 nM. On to `COc1ccc(COc2ccc(C[C@H](Nc3ccccc3C(=O)c3ccccc3)C(=O)O)cc2)nc1OC`, for which, in data set [1], the “Log Ki” value is “inactive”. For `O=C(c1ccccc1)c1ccccc1N[C@@H](Cc1ccc(OCCc2ccc(Cl)cc2)cc1)C(=O)O`, in data set [7], the “Log Ki” value was “inactive”. With `Cc1oc(-c2ccccc2)nc1CCOc1ccc(C[C@H](Nc2ccccc2C(=O)c2ccccc2)C(=O)O)cc1` [FARGLITAZAR], the solubility thermodynamic in data set [5] and in data set [6] was below 1 µg/mL in each case. In the case of `Cc1nc(-c2ccccc2)nn1CCOc1ccc(C[C@H](Nc2ccccc2C(=O)c2ccccc2)C(=O)O)cc1`, in data set [3], the EC50 is above 10 µM. For the same compound, the solubility thermodynamic is 4 µg/mL (≈ 7.32 µM) in data set [5] and 1 µg/mL (≈ 1.83 µM) in data set [6]. In addition, in data set [4], the Ki is above 3020 nM. In data set [3], `Cc1sc(-c2ccccc2)nc1CCOc1ccc(C[C@H](Nc2ccccc2C(=O)c2ccccc2)C(=O)O)cc1` had an EC50 of 1.05 µM. For the same compound, the values for the solubility thermodynamic in data set [5] and in data set [6] were 2 µg/mL (≈ 3.55 µM) and below 1 µg/mL, respectively. Affinity in data set [4] was put at a Ki of 126 nM.

As for `O=C(c1ccccc1)c1ccccc1N[C@@H](Cc1ccc(OCCOc2ccc(Br)cc2)cc1)C(=O)O`, the “Log Ki” value in data set [7] is “inactive”.

In data set [3], `COCn1c(-c2ccccc2)nc(C)c1CCOc1ccc(C[C@H](Nc2ccccc2C(=O)c2ccccc2)C(=O)O)cc1` had an EC50 above 10 µM. In addition, the Ki in data set [4] was above 3020 nM. On the same counts, the results for `Cc1ccc(-c2nc(CCOc3ccc(C[C@H](Nc4ccccc4C(=O)c4ccccc4)C(=O)O)cc3)c(C)o2)s1` are 0.575 µM and 45.7 nM.

Consider `Cc1ccc2cc(COc3ccc(C[C@H](Nc4ccccc4C(=O)c4ccccc4)C(=O)O)cc3)ccc2n1`, for which the “Log Ki” value in data set [1] is “inactive”. In turn, `Cc1cc(CCOc2ccc(C[C@H](Nc3ccccc3C(=O)c3ccccc3)C(=O)O)cc2)nn1-c1ccccc1` gave an EC50 in data set [3] above 10 µM. In data set [4], the affinity, expressed as Ki, was 407 nM. In the same order, the values of `Cc1cc(-c2nc(CCOc3ccc(C[C@H](Nc4ccccc4C(=O)c4ccccc4)C(=O)O)cc3)c(C)s2)no1` are 1.82 µM and 178 nM.

With `COc1cc(COc2ccc(C[C@H](Nc3ccccc3C(=O)c3ccccc3)C(=O)O)cc2)cc(Br)c1OC`, the “Log Ki” value in data set [1] was “inactive”. Same read-out and setting: in the case of `Cc1nc(COc2ccc(C[C@H](Nc3ccccc3C(=O)c3ccccc3)C(=O)O)cc2)n2nc(Cl)ccc12` it was “inactive”; in that of `O=C(c1ccccc1)c1ccccc1N[C@@H](Cc1ccc(OCc2cnc3ccccc3c2)cc1)C(=O)O`, “inactive”. As to `Cc1sc(N(C)C)nc1CCOc1ccc(C[C@H](Nc2ccccc2C(=O)c2ccccc2)C(=O)O)cc1`, the EC50 in data set [3] was above 10 µM. This compound showed a Ki in data set [4] above 3020 nM. In turn, `Cc1sc(N2CCNCC2)nc1CCOc1ccc(C[C@H](Nc2ccccc2C(=O)c2ccccc2)C(=O)O)cc1` showed an EC50 in data set [3] above 10 µM. The values for the solubility thermodynamic in data set [5] and in data set [6] were 25 µg/mL (≈ 43.8 µM) and above 10000 µg/mL, respectively. The same compound had a Ki in data set [4] above 3020 nM. Regarding `O=C(c1ccccc1)c1ccccc1N[C@@H](Cc1ccc(OCC2COC(C3CCCCC3)O2)cc1)C(=O)O` (stereo partly drawn), the “Log Ki” value in data set [1] was “inactive”. With `O=C(c1ccccc1)c1ccccc1N[C@@H](Cc1ccc(OCCc2cc(Br)no2)cc1)C(=O)O`, in data set [2], the “Log Ki” value is “inactive”. For the compound `Cc1sc(N2CCN(C(=O)OC(C)(C)C)CC2)nc1CCOc1ccc(C[C@H](Nc2ccccc2C(=O)c2ccccc2)C(=O)O)cc1`, the EC50 in data set [3] was above 10 µM. The compound also showed a Ki in data set [4] above 3020 nM. Turning to `Cc1ccc(C)c(COc2ccc(C[C@H](Nc3ccccc3C(=O)c3ccccc3)C(=O)O)cc2)c1`, the “Log Ki” value in data set [2] was “inactive”.

In turn, `COc1ccc(-c2nc(CCOc3ccc(C[C@H](Nc4ccccc4C(=O)c4ccccc4)C(=O)O)cc3)c(C)o2)cc1` had an EC50 in data set [3] of 0.389 µM. The compound also had a Ki in data set [4] of 107 nM.

Consider `O=C(c1ccccc1)c1ccccc1N[C@@H](Cc1ccc(O)cc1)C(=O)O`, for which the “Log Ki” value in data set [1] is “inactive”.

In the case of `Cc1sc(-c2ccncc2)nc1CCOc1ccc(C[C@H](Nc2ccccc2C(=O)c2ccccc2)C(=O)O)cc1`, the EC50 in data set [3] is above 10 µM. The same compound had a Ki in data set [4] above 3020 nM. Consider `Cc1sc(N2CCN(C)CC2)nc1CCOc1ccc(C[C@H](Nc2ccccc2C(=O)c2ccccc2)C(=O)O)cc1`, for which the half-maximal effective concentration (EC50) in data set [3] was 6.46 µM. The solubility thermodynamic in data set [5] is 10 µg/mL (≈ 17.1 µM); in data set [6] it was above 6000 µg/mL. This compound gave a Ki in data set [4] above 3020 nM.

With `Cc1ccc[n+]2c1=NC(C)C=2COc1ccc(C[C@H](Nc2ccccc2C(=O)c2ccccc2)C(=O)O)cc1` (stereo partly drawn), the “Log Ki” value in data set [1] is “inactive”. Still for that read-out and setting: in the case of `C/C(=C\c1ccccc1)COc1ccc(C[C@H](Nc2ccccc2C(=O)c2ccccc2)C(=O)O)cc1` it was “inactive”. `Cc1sc(N2CCOCC2)nc1CCOc1ccc(C[C@H](Nc2ccccc2C(=O)c2ccccc2)C(=O)O)cc1`: the EC50 in data set [3] is above 10 µM. For the same compound, the solubility thermodynamic in data set [5] was 180 µg/mL (≈ 315 µM); in data set [6], 4 µg/mL (≈ 7 µM). For the same compound, the affinity in data set [4] corresponds to a Ki of 1910 nM. With `Cc1oc(-c2ccc(F)cc2)nc1CCOc1ccc(C[C@H](Nc2ccccc2C(=O)c2ccccc2)C(=O)O)cc1`, the EC50 in data set [3] is 0.257 µM. The same compound gave a Ki in data set [4] of 56.2 nM.
